ChEMBL document CHEMBL4622841, “Structural modifications of indolinones bearing a pyrrole moiety and discovery of a multi-kinase inhibitor with potent antitumor activity” (Bioorg Med Chem, 2020)
The source made the active and inactive calls. The calls are words filed in the database; no cut-off is given here.

Key:
HepG2 [1] = experiment: Induction of apoptosis in human HepG2 cells assessed as early apoptotic cells at 1 uM incubated for 72 hrs by Annexin-V-FITC/propidium iodide staining-based flow cytometric analysis (reference value: 1.08%); assay type: functional
[2] = target: Serine/threonine-protein kinase B-raf (Homo sapiens, UniProt P15056); experiment: Inhibition of B-Raf (unknown origin) at 1 uM using FAM-labeled peptide and ATP as substrate preincubated for 10 mins followed by substrate addition measured after 1 hr by mobility shift assay
[3] = target: Cyclin-dependent kinase 4 (Homo sapiens, UniProt P11802); experiment: Inhibition of CDK4 (unknown origin) at 1 uM using FAM-labeled peptide and ATP as substrate preincubated for 10 mins followed by substrate addition measured after 1 hr by mobility shift assay
HepG2 [4] = experiment: Induction of apoptosis in human HepG2 cells incubated for 72 hrs by Annexin-V-FITC/propidium iodide staining-based flow cytometric analysis; assay type: functional, cell-based
HepG2 [5] = experiment: Induction of apoptosis in human HepG2 cells assessed as late apoptotic cells at 0.3 uM incubated for 72 hrs by Annexin-V-FITC/propidium iodide staining-based flow cytometric analysis (reference value: 2.89%); assay type: functional
MKN-74 [6] = experiment: Induction of apoptosis in human MKN74 cells assessed as viable cells at 1 uM incubated for 72 hrs by Annexin-V-FITC/propidium iodide staining-based flow cytometric analysis (reference value: 76.84%); assay type: functional; settings: MKN-74, 72 h, read-out: Activity
MKN-74 [7] = experiment: Inhibition of colony formation in human MKN74 cells at 1 uM measured after 14 days by crystal violet staining-based assay; assay type: functional; settings: MKN-74, 336 h
HT-29 [8] = experiment: Inhibition of colony formation in human HT-29 cells measured after 14 days by crystal violet staining-based assay; assay type: functional, cell-based
How it was run: (§1)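 Cells plated and exposed to test agent at a range of concentrations for 14 days, then colonies counted. Colony formation expressed relative to vehicle-treated cells as mean ± SEM. Significance versus vehicle by unpaired two-tailed Student's t-test.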

MKN-74 [9] = experiment: Induction of apoptosis in human MKN74 cells assessed as necrotic cells at 3 uM incubated for 72 hrs by Annexin-V-FITC/propidium iodide staining-based flow cytometric analysis (reference value: 6.29%); assay type: functional
HT-29 [10] = experiment: Induction of apoptosis in human HT-29 cells incubated for 72 hrs by Annexin-V-FITC/propidium iodide staining-based flow cytometric analysis; assay type: functional, cell-based
HepG2 [11] = experiment: Inhibition of receptor tyrosine kinase in human HepG2 cells assessed as reduction in AKT phosphorylation at Ser473 residue after 24 hrs by Western blotting analysis; assay type: cell-based
How it was run: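 Cells cultured overnight, then treated with compound at different concentrations for 24 h. About 1×10⁶ cells harvested and immunoblotted for p-AKT (Ser473), AKT, p-ERK (Thr202/Tyr204), ERK, with GAPDH as loading control. Detection by chemiluminescence and gel imaging. Blots shown are representative of several experiments.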

HUVEC [12] = experiment: Induction of apoptosis in human HUVEC cells assessed as early apoptotic cells at 0.3 uM incubated for 48 hrs by Annexin-V-FITC/propidium iodide staining-based flow cytometric analysis (reference value: 3.63%); assay type: functional
HT-29 [13] = experiment: Induction of apoptosis in human HT-29 cells assessed as early apoptotic cells at 3 uM incubated for 72 hrs by Annexin-V-FITC/propidium iodide staining-based flow cytometric analysis (reference value: 3.18%); assay type: functional
HepG2 [14] = experiment: Induction of apoptosis in human HepG2 cells assessed as late apoptotic cells at 1 uM incubated for 72 hrs by Annexin-V-FITC/propidium iodide staining-based flow cytometric analysis (reference value: 2.89%); assay type: functional
HEK-293T = experiment: Induction of apoptosis in human HEK293T cells by Annexin-V-FITC/propidium iodide staining-based flow cytometric analysis; assay type: cell-based
HT-29 [15] = experiment: Induction of apoptosis in human HT-29 cells assessed as late apoptotic cells at 1 uM incubated for 72 hrs by Annexin-V-FITC/propidium iodide staining-based flow cytometric analysis (reference value: 6.12%); assay type: functional
HUVEC [16] = experiment: Induction of apoptosis in human HUVEC cells assessed as late apoptotic cells at 1 uM incubated for 48 hrs by Annexin-V-FITC/propidium iodide staining-based flow cytometric analysis (reference value: 3.48%); assay type: functional
[17] = Intrinsic clearance in mouse liver microsomes; assay type: ADME, Microsome; settings: read-out: CLH
MKN-74 [18] = experiment: Induction of apoptosis in human MKN74 cells assessed as late apoptotic cells at 0.3 uM incubated for 72 hrs by Annexin-V-FITC/propidium iodide staining-based flow cytometric analysis (reference value: 12.42%); assay type: functional
[19] = Half life in mouse liver microsomes; assay type: ADME, Microsome
HUVEC [20] = experiment: Induction of apoptosis in human HUVEC cells assessed as late apoptotic cells at 3 uM incubated for 48 hrs by Annexin-V-FITC/propidium iodide staining-based flow cytometric analysis (reference value: 3.48%); assay type: functional
HT-29 [21] = experiment: Antitumor activity against human HT-29 cells xenografted in nu/nu mouse assessed as tumour growth inhibition at 100 mg/kg, po qd for 18 days and measured twice per week by vernier caliper method; assay type: functional; settings: HT-29, po, 432 h, read-out: TGI
HUVEC [22] = experiment: Induction of apoptosis in human HUVEC cells assessed as late apoptotic cells at 0.3 uM incubated for 48 hrs by Annexin-V-FITC/propidium iodide staining-based flow cytometric analysis (reference value: 3.48%); assay type: functional
HUVEC [23] = experiment: Induction of apoptosis in human HUVEC cells assessed as early apoptotic cells at 3 uM incubated for 48 hrs by Annexin-V-FITC/propidium iodide staining-based flow cytometric analysis (reference value: 3.63%); assay type: functional
[24] = Toxicity in nu/nu mouse xenografted with human HT-29 cells assessed as effect on body weight at 100 mg/kg, po qd for 18 days; assay type: organism-based; settings: in vivo, 432 h
How it was run: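 Female nu/nu mice, 4–6 weeks old, implanted subcutaneously in the right flank with HT-29 cells (2×10⁶/mL). Once tumours reached 200 mm³, mice randomised to groups (n = 6) and dosed orally once daily at 100 mg/kg for 18 days. Body weight monitored during treatment. Results given as mean ± SD.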

HepG2 [25] = experiment: Inhibition of colony formation in human HepG2 cells at 1 uM measured after 14 days by crystal violet staining-based assay; assay type: functional, cell-based; how it was run: as §1

Sequence of Cyclin-dependent kinase 4 (P11802 whole entry): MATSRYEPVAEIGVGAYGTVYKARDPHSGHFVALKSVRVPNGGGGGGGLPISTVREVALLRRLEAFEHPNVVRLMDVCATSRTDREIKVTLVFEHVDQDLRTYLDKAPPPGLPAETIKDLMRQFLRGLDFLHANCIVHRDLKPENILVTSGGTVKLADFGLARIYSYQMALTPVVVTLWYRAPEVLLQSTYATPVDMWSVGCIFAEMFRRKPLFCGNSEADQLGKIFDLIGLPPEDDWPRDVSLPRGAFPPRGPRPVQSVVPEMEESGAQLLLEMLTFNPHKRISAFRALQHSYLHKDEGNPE
Sequence of Serine/threonine-protein kinase B-raf (P15056 whole entry): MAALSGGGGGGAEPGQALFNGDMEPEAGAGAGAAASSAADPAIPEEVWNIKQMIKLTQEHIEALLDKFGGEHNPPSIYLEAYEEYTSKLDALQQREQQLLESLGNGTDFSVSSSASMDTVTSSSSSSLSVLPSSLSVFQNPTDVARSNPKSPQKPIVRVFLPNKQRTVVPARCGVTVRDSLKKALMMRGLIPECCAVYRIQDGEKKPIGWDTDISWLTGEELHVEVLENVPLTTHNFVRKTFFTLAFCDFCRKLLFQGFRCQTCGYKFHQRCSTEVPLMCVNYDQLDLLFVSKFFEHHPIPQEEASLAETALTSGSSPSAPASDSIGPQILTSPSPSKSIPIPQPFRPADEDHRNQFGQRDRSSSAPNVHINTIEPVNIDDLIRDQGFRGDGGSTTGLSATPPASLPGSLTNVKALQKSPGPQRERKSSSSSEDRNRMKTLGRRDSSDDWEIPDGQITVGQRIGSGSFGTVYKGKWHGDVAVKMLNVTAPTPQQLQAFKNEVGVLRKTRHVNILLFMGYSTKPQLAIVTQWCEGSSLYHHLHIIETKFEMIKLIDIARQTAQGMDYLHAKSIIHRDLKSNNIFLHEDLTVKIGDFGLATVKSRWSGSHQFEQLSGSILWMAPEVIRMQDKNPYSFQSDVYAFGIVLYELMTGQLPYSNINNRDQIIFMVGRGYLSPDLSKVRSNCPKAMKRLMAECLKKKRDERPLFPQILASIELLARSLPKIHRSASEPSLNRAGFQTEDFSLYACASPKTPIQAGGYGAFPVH

For COC(=O)c1ccc2c(c1)NC(=O)/C2=C(\Nc1ccc(-n2c(C)ccc2CN2CCN(C)CC2)cc1)c1ccccc1, the Activity (HepG2 [1]) was 17.61%, the inhibition [2] was “inactive” and the inhibition [3] was “inactive”. For the same molecule, the Activity (HepG2 [4]) was “Dose-dependent effect”, the Activity (HepG2 [5]) was 4.64% and the viability at 1 µM (MKN-74 [6]) was 62.9%. The inhibition at 1 µM (MKN-74 [7]) was 100%, the inhibition (HT-29 [8]) was “Dose-dependent effect” and the Activity (MKN-74 [9]) was 4.15%. The Activity (HT-29 [10]) was “Dose-dependent effect”, the inhibition (HepG2 [11]) was “Dose-dependent effect” and the Activity (HUVEC [12]) was 2.36%. For the same molecule, the Activity (HT-29 [13]) was 0.54%, the Activity (HepG2 [14]) was 61.54% and the Activity (HEK-293T) was “Non-Toxic”. It also gave an Activity (HT-29 [15]) of 37.8%, an Activity (HUVEC [16]) of 3.09% and a CLint scaled [17] of 436 mL/min/kg. For the same molecule, the Activity (MKN-74 [18]) was 16.86%, the half-life [19] was 12.5 min and the Activity (HUVEC [20]) was 9.06%. It also gave an inhibition in vivo at 100 mg/kg (HT-29 [21]) of 13.4%, an Activity (HUVEC [22]) of 2.76% and an Activity (HUVEC [23]) of 55.63%. The Activity [24] was “Non-Toxic” and the inhibition (HepG2 [25]) was “Active”.
